# Experimental data: ChEMBL document CHEMBL4689842, “EUbOPEN Chemogenomics Library wave 1” (2021)
# System: U2OS
# Experiment: Multiplex assay against U2OS
# Type: toxicity, cell-based
# Details: human
# Method in brief: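 Hoechst33342, BioTracker Green Microtubule Cytoskeleton Dye, MitoTracker Red and Annexin V Alexa Fluor 680 were added to live cells at seeding, and imaging on a CQ1 microscope at 37°C and 5% CO2 followed compound addition. Gating by CellPathfinder machine learning separated cells into Hoechst high-intensity objects or normal cells, then normal cells into healthy, pyknosed or fragmented nuclei, then pyknosed cells into mitotic or apoptotic. Per cents of healthy-nucleus cells are reported for the tubulin, mitochondrial-mass and membrane-permeability phenotypes.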
# [1] = 12 h, 1 µM, compound concentration 1 uM, replicate 1
# [2] = 12 h, 1 µM, compound concentration 1 uM, replicate 2
# [3] = 12 h, 10 µM, compound concentration 10 uM, replicate 1
# [4] = 12 h, 10 µM, compound concentration 10 uM, replicate 2
# [5] = 24 h, 1 µM, compound concentration 1 uM, replicate 1
# [6] = 24 h, 1 µM, compound concentration 1 uM, replicate 2
# [7] = 24 h, 10 µM, compound concentration 10 uM, replicate 1
# [8] = 24 h, 10 µM, compound concentration 10 uM, replicate 2
# [9] = 48 h, 1 µM, compound concentration 1 uM, replicate 1
# [10] = 48 h, 1 µM, compound concentration 1 uM, replicate 2
# [11] = 48 h, 10 µM, compound concentration 10 uM, replicate 1
# [12] = 48 h, 10 µM, compound concentration 10 uM, replicate 2
compound,measurement,setting,value
CC(C)c1noc(N2CCC(COc3ccc(-c4ccc(S(C)(=O)=O)cc4)nc3)CC2)n1 [GSK-1292263],Population Apoptotic (%),[1],58%
same,Population Fragmented Nuclei (%),[1],25%
same,Population Healthy Nuclei (%),[1],64%
same,Population Hoechst High Intensity Objects (%),[1],17%
same,Population Membrane Permeable-Phenotype (%),[1],5%
same,Population Mitochondria Different-Phenotype (%),[1],10%
same,Population Mitotic Cells (%),[1],41%
same,Population Normal (%),[1],82%
same,Population Pyknosed Nuclei (%),[1],10%
same,Population Tubulin-Different-Phenotype (%),[1],10%
same,Total Cell Count,[1],304
same,Population Apoptotic (%),[2],50%
same,Population Fragmented Nuclei (%),[2],12%
same,Population Healthy Nuclei (%),[2],85%
same,Population Hoechst High Intensity Objects (%),[2],2%
same,Population Membrane Permeable-Phenotype (%),[2],3%
same,Population Mitochondria Different-Phenotype (%),[2],4%
same,Population Mitotic Cells (%),[2],50%
same,Population Normal (%),[2],97%
same,Population Pyknosed Nuclei (%),[2],2%
same,Population Tubulin-Different-Phenotype (%),[2],9%
same,Total Cell Count,[2],89
same,Population Apoptotic (%),[3],54%
same,Population Fragmented Nuclei (%),[3],16%
same,Population Healthy Nuclei (%),[3],67%
same,Population Hoechst High Intensity Objects (%),[3],7%
same,Population Membrane Permeable-Phenotype (%),[3],12%
same,Population Mitochondria Different-Phenotype (%),[3],18%
same,Population Mitotic Cells (%),[3],45%
same,Population Normal (%),[3],92%
same,Population Pyknosed Nuclei (%),[3],15%
same,Population Tubulin-Different-Phenotype (%),[3],33%
same,Total Cell Count,[3],141
same,Population Apoptotic (%),[4],42%
same,Population Fragmented Nuclei (%),[4],5%
same,Population Healthy Nuclei (%),[4],83%
same,Population Hoechst High Intensity Objects (%),[4],5%
same,Population Membrane Permeable-Phenotype (%),[4],3%
same,Population Mitochondria Different-Phenotype (%),[4],10%
same,Population Mitotic Cells (%),[4],57%
same,Population Normal (%),[4],94%
same,Population Pyknosed Nuclei (%),[4],10%
same,Population Tubulin-Different-Phenotype (%),[4],15%
same,Total Cell Count,[4],76
same,Population Apoptotic (%),[5],50%
same,Population Fragmented Nuclei (%),[5],17%
same,Population Healthy Nuclei (%),[5],73%
same,Population Hoechst High Intensity Objects (%),[5],15%
same,Population Membrane Permeable-Phenotype (%),[5],5%
same,Population Mitochondria Different-Phenotype (%),[5],11%
same,Population Mitotic Cells (%),[5],50%
same,Population Normal (%),[5],84%
same,Population Pyknosed Nuclei (%),[5],8%
same,Population Tubulin-Different-Phenotype (%),[5],5%
same,Total Cell Count,[5],334
same,Population Apoptotic (%),[6],0%
same,Population Fragmented Nuclei (%),[6],14%
same,Population Healthy Nuclei (%),[6],83%
same,Population Hoechst High Intensity Objects (%),[6],2%
same,Population Membrane Permeable-Phenotype (%),[6],2%
same,Population Mitochondria Different-Phenotype (%),[6],10%
same,Population Mitotic Cells (%),[6],100%
same,Population Normal (%),[6],97%
same,Population Pyknosed Nuclei (%),[6],2%
same,Population Tubulin-Different-Phenotype (%),[6],13%
same,Total Cell Count,[6],103
same,Population Apoptotic (%),[7],40%
same,Population Fragmented Nuclei (%),[7],20%
same,Population Healthy Nuclei (%),[7],67%
same,Population Hoechst High Intensity Objects (%),[7],7%
same,Population Membrane Permeable-Phenotype (%),[7],9%
same,Population Mitochondria Different-Phenotype (%),[7],14%
same,Population Mitotic Cells (%),[7],60%
same,Population Normal (%),[7],92%
same,Population Pyknosed Nuclei (%),[7],12%
same,Population Tubulin-Different-Phenotype (%),[7],14%
same,Total Cell Count,[7],168
same,Population Apoptotic (%),[8],36%
same,Population Fragmented Nuclei (%),[8],7%
same,Population Healthy Nuclei (%),[8],79%
same,Population Hoechst High Intensity Objects (%),[8],4%
same,Population Membrane Permeable-Phenotype (%),[8],7%
same,Population Mitochondria Different-Phenotype (%),[8],12%
same,Population Mitotic Cells (%),[8],63%
same,Population Normal (%),[8],95%
same,Population Pyknosed Nuclei (%),[8],13%
same,Population Tubulin-Different-Phenotype (%),[8],7%
same,Total Cell Count,[8],91
same,Population Apoptotic (%),[9],42%
same,Population Healthy Nuclei (%),[9],79%
same,Population Hoechst High Intensity Objects (%),[9],9%
same,Population Membrane Permeable-Phenotype (%),[9],2%
same,Population Mitochondria Different-Phenotype (%),[9],12%
same,Population Mitotic Cells (%),[9],57%
same,Population Normal (%),[9],90%
same,Population Pyknosed Nuclei (%),[9],9%
same,Population Tubulin-Different-Phenotype (%),[9],8%
same,Total Cell Count,[9],406
same,Population Apoptotic (%),[10],25%
same,Population Fragmented Nuclei (%),[10],11%
same,Population Healthy Nuclei (%),[10],85%
same,Population Hoechst High Intensity Objects (%),[10],0%
same,Population Membrane Permeable-Phenotype (%),[10],4%
same,Population Mitochondria Different-Phenotype (%),[10],13%
same,Population Mitotic Cells (%),[10],75%
same,Population Normal (%),[10],100%
same,Population Pyknosed Nuclei (%),[10],3%
same,Population Tubulin-Different-Phenotype (%),[10],12%
same,Total Cell Count,[10],136
same,Population Apoptotic (%),[11],60%
same,Population Fragmented Nuclei (%),[11],14%
same,Population Healthy Nuclei (%),[11],76%
same,Population Hoechst High Intensity Objects (%),[11],8%
same,Population Mitotic Cells (%),[11],40%
same,Population Normal (%),[11],91%
same,Population Pyknosed Nuclei (%),[11],9%
same,Population Tubulin-Different-Phenotype (%),[11],9%
same,Total Cell Count,[11],231
same,Population Apoptotic (%),[12],23%
same,Population Fragmented Nuclei (%),[12],5%
same,Population Healthy Nuclei (%),[12],80%
same,Population Hoechst High Intensity Objects (%),[12],2%
same,Population Membrane Permeable-Phenotype (%),[12],6%
same,Population Mitochondria Different-Phenotype (%),[12],13%
same,Population Mitotic Cells (%),[12],76%
same,Population Normal (%),[12],97%
same,Population Pyknosed Nuclei (%),[12],14%
same,Population Tubulin-Different-Phenotype (%),[12],7%
same,Total Cell Count,[12],130
